≈ marks a conversion by molar mass, not a printed value. Calls of active or inactive are those of the source. The rule behind the calls is not given here.

Broadly, the MIC is the lowest concentration that inhibits growth of the organism. Read a high MIC as a need for much substance.

The subject of data set [1] is HCT-8. Kind of data set: Cell cycle arrest in human HCT8 cells assessed as accumulation at G2/M phase at 50 ug/mL after 24 hrs by propidium iodide staining-based flow cytometric analysis (reference value: 13.83%). The class given is ADME. To be noted: hct-8, 24 h. For orientation: Flow cytometry measures light scatter and fluorescence of single cells or particles in a stream.

Data set [2] has as its system HCT-8. Kind of data set: Cell cycle arrest in human HCT8 cells assessed as accumulation at S phase at 50 ug/mL after 24 hrs by propidium iodide staining-based flow cytometric analysis (reference value: 39.43%). The data set is classed as ADME. As to conditions: hct-8, 24 h.
Data set [3] can be described thus: Induction of apoptosis in human HCT8 cells assessed as viable cells at 50 ug/mL after 24 hrs by Annexin V-FITC and propidium iodide staining-based flow cytometric analysis (reference value: 87.7%). The class given is cell-based, HCT-8. As to conditions: read-out: Activity.
The subject of data set [4] is HCT-8. Put plainly: Induction of apoptosis in human HCT8 cells assessed as early apoptotic cells at 50 ug/mL after 24 hrs by Annexin V-FITC and propidium iodide staining-based flow cytometric analysis (reference value: 1.57%). The class given is cell-based. To be noted: hct-8, 24 h.
Data set [5] relates to HCT-8. Kind of data set: Induction of apoptosis in human HCT8 cells assessed as late apoptotic cells at 50 ug/mL after 24 hrs by Annexin V-FITC and propidium iodide staining-based flow cytometric analysis (reference value: 2.97%). The class given is cell-based. As to conditions: hct-8, 24 h.
Data set [6] concerns HCT-8. Kind of data set: Induction of apoptosis in human HCT8 cells assessed as necrotic cells at 50 ug/mL after 24 hrs by Annexin V-FITC and propidium iodide staining-based flow cytometric analysis (reference value: 7.73%). The class given is cell-based. To be noted: hct-8, 24 h.
The test system of data set [7] is Acinetobacter baumannii. Put plainly: Antibacterial activity against Acinetobacter baumannii 136 assessed as growth inhibition at 1 mg/mL after 24 hrs by agar-disk diffusion technique. The class given is functional, organism-based. Put shortly: (§1)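 Agar-disk diffusion, adapted: plates seeded with 0.5 McFarland suspension prepared from 24 h cultures; 5 µL of a 1 mg/mL compound solution spotted onto the seeded solid medium; incubated 24 h at 37 °C. Stocks made in DMSO.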
(A growth-free zone around the sample is the usual read-out of agar diffusion tests.)

In data set [8] the test system is Acinetobacter baumannii. Put plainly: Antibacterial activity against Acinetobacter baumannii 135 assessed as growth inhibition at 1 mg/mL after 24 hrs by agar-disk diffusion technique. The data set is classed as functional, organism-based. Put shortly:
as §1

Data set [9] deals with Pseudomonas putida. Kind of data set: Antibacterial activity against Pseudomonas putida 160 assessed as growth inhibition at 1 mg/mL after 24 hrs by agar-disk diffusion technique. The class given is functional, organism-based. A digest of the protocol: as §1
The subject of data set [10] is Pseudomonas aeruginosa. Put plainly: Antibacterial activity against Pseudomonas aeruginosa 1144 assessed as growth inhibition at 1 mg/mL after 24 hrs by agar-disk diffusion technique. The data set is classed as functional, organism-based. Put shortly: as §1
Data set [11] has as its system Pseudomonas aeruginosa. Kind of data set: Antibacterial activity against Pseudomonas aeruginosa 165 assessed as growth inhibition at 1 mg/mL after 24 hrs by agar-disk diffusion technique. The class given is functional, organism-based. Put shortly:
as §1

Data set [12] has as its system Proteus mirabilis. Kind of data set: Antibacterial activity against Proteus mirabilis 1751 assessed as growth inhibition at 1 mg/mL after 24 hrs by agar-disk diffusion technique. The data set is classed as functional, organism-based. Put shortly:
as §1

The subject of data set [13] is Enterobacter cloacae. Put plainly: Antibacterial activity against Enterobacter cloacae 1845 assessed as growth inhibition at 1 mg/mL after 24 hrs by agar-disk diffusion technique. The class given is functional, organism-based. Put shortly: as §1
The subject of data set [14] is Mycobacterium tuberculosis. Kind of data set: Antimycobacterial activity against Mycobacterium tuberculosis after 8 days by micro plate Alamar Blue assay. The class given is functional. As to conditions: 192 h. Put shortly: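 Clinical M. tuberculosis strain grown in Middlebrook 7H9 broth. Compounds were dissolved in DMSO and serially diluted twofold on the plate, final 25 to 0.012 µg/mL. Plates were sealed and held 8 days at 37 °C. Alamar Blue with 10% Tween 80 (1:1) was then added for another 24 h at 37 °C. MIC was the lowest concentration preventing the blue-to-pink change.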
Background: The colour change of resazurin is a common sign of viable cells or microbes.

The test system of data set [15] is Radical scavenging activity. Put plainly: Antioxidant activity assessed as DPPH radical scavenging activity at 0.1 mg/mL after 30 mins under dark conditions by spectrophotometric analysis relative to control. The data set is classed as functional. A digest of the protocol:
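Compounds dissolved in methanol at 0.1 mg/mL; 0.2 mL mixed with 1.8 mL of 2 × 10^-4 M DPPH in methanol and kept in the dark 30 min. Absorbance read at 517 nm. The blank was DPPH plus methanol. TAC (%) = (Abs initial − Abs 30 min)/Abs initial × 100.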

Data set [16] has as its system HCT-8. Kind of data set: Decrease in NAT1 gene expression in human HCT8 cells at 50 ug/mL after 24 hrs by RT-PCR analysis. To be noted: hct-8, 24 h. The data set is classed as ADME, cell-based.
Data set [17] concerns HCT-8. Kind of data set: Cell cycle arrest in human HCT8 cells assessed as accumulation at G0/G1 phase at 50 ug/mL after 24 hrs by propidium iodide staining-based flow cytometric analysis (reference value: 46.43%). The data set is classed as ADME. As to conditions: hct-8, 24 h.
Data set [18] deals with HCT-8. Put plainly: Decrease in NAT2 gene expression in human HCT8 cells at 50 ug/mL after 24 hrs by RT-PCR analysis. The class given is ADME, cell-based. To be noted: hct-8, 24 h.
The test system of data set [19] is Acinetobacter baumannii. Put plainly: Antibacterial activity against Acinetobacter baumannii 247 assessed as growth inhibition at 1 mg/mL after 24 hrs by agar-disk diffusion technique. The class given is functional, organism-based. Put shortly: as §1
Data set [20] concerns Acinetobacter baumannii. Kind of data set: Antibacterial activity against Acinetobacter baumannii 125 assessed as growth inhibition at 1 mg/mL after 24 hrs by agar-disk diffusion technique. The data set is classed as functional, organism-based. Put shortly:
as §1

In data set [21] the test system is Pseudomonas aeruginosa. Kind of data set: Antibacterial activity against Pseudomonas aeruginosa ATCC 27853 assessed as growth inhibition at 1 mg/mL after 24 hrs by agar-disk diffusion technique. The data set is classed as functional, organism-based. Put shortly: as §1
In data set [22] the test system is Klebsiella pneumoniae. Put plainly: Antibacterial activity against Klebsiella pneumoniae 1756 assessed as growth inhibition at 1 mg/mL after 24 hrs by agar-disk diffusion technique. The class given is functional, organism-based. A digest of the protocol: as §1
For data set [23], the system named is Escherichia coli. Kind of data set: Antibacterial activity against Escherichia coli 1777 assessed as growth inhibition at 1 mg/mL after 24 hrs by agar-disk diffusion technique. The class given is functional, organism-based. Put shortly:
as §1

Data set [24] deals with Morganella morganii. Put plainly: Antibacterial activity against Morganella morganii 2810 assessed as growth inhibition at 1 mg/mL after 24 hrs by agar-disk diffusion technique. The data set is classed as functional, organism-based. A digest of the protocol:
as §1

As to `COc1ccc(/C=C/C(N)(S)NNC(=O)c2ccncc2)cc1` (stereo unspecified), the Activity in data set [1] is given as 13.78%; in [2], 37.52%; in data set [4], 1.29%; in data set [5], 9.83%; in data set [6], 18.2%; in data set [16], “Toxic”. Moreover, the Activity in data set [17] was 48.85%; in data set [18], “Toxic”. The viability at 24 h, 50 ug/mL in data set [3] came out at 70.7%. Also, the “growth inhibition (GI)” value in [7], in [8], in [9], in [10], in data set [11] and in data set [13] was “Active” throughout. Besides, the “growth inhibition (GI)” value in data set [12] is “inactive”. Also, the MIC in [14] is 1.56 µg/mL (≈ 4.73 µM). In data set [15], the TAC came to 14%.

On to `COc1ccc(/C=C/C(N)=S)cc1`, for which the Activity in [1] is given as 23.56%; in data set [2] it was 23.26%; in [4] it was 3.09%; in data set [5], 12.9%; in data set [6], 20.3%; in data set [16], “Toxic”. Further, the Activity is recorded as 54.61% in [17] and “Toxic” in data set [18]. Besides, in data set [3], the viability at 24 h, 50 ug/mL is 63.8%. The “growth inhibition (GI)” value in [19], in data set [20], in [11], in [21], in data set [22] and in [12] was “inactive” each time. Moreover, the “growth inhibition (GI)” value in data set [24] was “inactive”. Besides, the “growth inhibition (GI)” value in data set [7], in data set [8], in data set [9], in data set [10] and in data set [23] was “Active” each time. Moreover, the TAC in data set [15] was determined as 60%.

Turning to `Cc1ccc(/C=C/C(N)=S)cc1`, the Activity in data set [1] is given as 47.84%; in [2] it was 26.63%; in data set [4], 7.11%; in data set [5], 14.7%; in data set [6] it was 18.4%; in data set [16] it was “Toxic”. Moreover, the Activity in data set [17] is recorded as 24.16%; in data set [18], “Toxic”. In addition, the viability at 24 h, 50 ug/mL in [3] is 59.8%. The “growth inhibition (GI)” value in data set [19], in data set [20], in data set [11], in data set [21], in data set [22] and in data set [12] was “inactive” throughout. Further, in data set [24], the “growth inhibition (GI)” value is “inactive”. The “growth inhibition (GI)” value in data set [7], in [8], in [9] and in [10] was “Active” each time. In data set [15], the TAC was 25.7%.

For the origin of these results see ChEMBL document CHEMBL2417507, “Synthesis and bioevaluation of some new isoniazid derivatives” (Bioorg Med Chem, 2013).
